Laboratory results published in the RNAGym collection of RNA variant scans (doi:10.1126/science.aae0568).
Fewer inactive variants are shown than the library holds.

B1: tRNA (parent)
chain: GUUCCGUUGGCGUAAUGGUAACGCGUCUCCCUCCUAAGGAGAAGACUGCGGGUUCGAGUCCCGUACGGAACG

Variants of: B1
Test: yeast fitness relative to wild type (ratio to wild type); higher = fitter; tRNA-Arg(CCU), competitive growth, 37 C, YPD
Outline: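 Amplicons of the tRNA-Arg(CCU) gene were sequenced, 100-nucleotide paired-end, from the start population and from each end population of a pooled yeast competition. The competition, in six parallel replicates, lasted 24 hours in YPD at 37°C. Fitness relative to wild type was calculated from changes in genotype frequencies. Genotypes had to have ≥ 100 starting reads, and estimates < 0.5 were set to 0.5.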
For U8G A21G C29U U32C, the yeast fitness was at most 0.5. U8G A14C G17C C61G showed a yeast fitness of at most 0.5. U8C U28A A37G G41C gave a yeast fitness of at most 0.5. For U8C C33A C55G A69C, the yeast fitness was at most 0.5. U8C C34G G58C C62U showed a yeast fitness of at most 0.5. Work on G9A A20G C62U yielded a yeast fitness of 0.736. G9A A14U A21U A65G gave a yeast fitness of 0.556. G9A A14U C29G C34A U54A showed a yeast fitness of at most 0.5. For U8C G41C A69U, the yeast fitness was 0.637. With G9A A21G C61U A65U the yeast fitness was at most 0.5. With G9A A21U A36G A40C the yeast fitness was at most 0.5. In the case of U8G G9C U54G, the yeast fitness is reported as at most 0.5. In the case of U8C C27U C31A C55A G56A A65G, the yeast fitness is reported as at most 0.5. G9A C11A C22G U35C gave a yeast fitness of at most 0.5. G9A A20G A40C A42U A43C G48A showed a yeast fitness of at most 0.5. With U8G U35A the yeast fitness was at most 0.5. U8C U13A C22A A42U showed a yeast fitness of at most 0.5. Variant U8G U35A G41A U54A C55U has a yeast fitness of at most 0.5. With U8C C46G G67A the yeast fitness was 0.674. For U8C G23C C27G G50A C66G A69G, the yeast fitness was 0.836. In the case of U8C C61G, the yeast fitness is reported as 0.678. U8G G17A G48C showed a yeast fitness of at most 0.5. With G9A A43U G56C the yeast fitness was 0.536. In the case of G9A C11A C24U C34A A37U C62A C66A, the yeast fitness is reported as at most 0.5. U8C C60A showed a yeast fitness of 0.737. With U8C U16C C24U U28C U47A C55U the yeast fitness was at most 0.5. With G9A A42U the yeast fitness was 0.87. For G9A A42C, the yeast fitness was 0.855. G9A A42G showed a yeast fitness of 0.96. Variant U8C C33U has a yeast fitness of 0.728. For U8G A15G C24U C29G A45C C60A, the yeast fitness was 0.551. G9A A37C A65C showed a yeast fitness of 0.56. Variant U8C G48C G52A C66A has a yeast fitness of at most 0.5. G9A A20U C34G A42U G68C showed a yeast fitness of at most 0.5. With U8C G44A U53C C55U A70U the yeast fitness was at most 0.5. For U8C U28C C30G C31G A65C, the yeast fitness was at most 0.5. Work on U8C U32C G44A G56A yielded a yeast fitness of at most 0.5. Work on U8C G18C G50A C60U yielded a yeast fitness of 0.546. Work on U8C U16C A21C C49A G58A C66U G68A yielded a yeast fitness of at most 0.5. U8C U19A A57C U64A showed a yeast fitness of at most 0.5. With U8G G38A G68U the yeast fitness was at most 0.5. Work on U8C C49A G68C yielded a yeast fitness of at most 0.5. In the case of U8C U19A A40C G44C G48C U53G, the yeast fitness is reported as at most 0.5. U8G G10A gave a yeast fitness of at most 0.5. U8G C24G G41A showed a yeast fitness of 0.553. Variant G9A A21C G25C has a yeast fitness of 0.565. In the case of G9A A65C, the yeast fitness is reported as 0.93. For U8G U13C A36C U53C, the yeast fitness was at most 0.5. G9A A40C A69U showed a yeast fitness of 0.722. Work on U8C G9C C49U yielded a yeast fitness of at most 0.5. Work on U8C G17A A70U yielded a yeast fitness of at most 0.5. U8G G10C A20G C55U showed a yeast fitness of at most 0.5. U8C C30G C49A G68A gave a yeast fitness of at most 0.5. G9A A14C G38C G68A showed a yeast fitness of at most 0.5. U8G A15C showed a yeast fitness of 0.598. U8C U13C A36U G38A A65C gave a yeast fitness of at most 0.5. With U8G C27U C30A A43C the yeast fitness was at most 0.5. Variant U8C C27U C34G has a yeast fitness of at most 0.5. With U8C U13A U32C A69U the yeast fitness was 0.677. Work on U8G A43C G51A yielded a yeast fitness of at most 0.5. With U8C G12A U19C C34G C66U A69U the yeast fitness was at most 0.5. With U8G A14G A21G C27A U35A C62A A65C the yeast fitness was at most 0.5. U8C C46A showed a yeast fitness of 1.01. With U8C C46U the yeast fitness was 1.03. Variant U8G U35A A70U has a yeast fitness of at most 0.5. In the case of U8G A37U G52A A57C C60A, the yeast fitness is reported as at most 0.5. G9A A42C G58A gave a yeast fitness of 0.917. U8C U16A C27U C55G gave a yeast fitness of 0.691. U8C C30G C33G showed a yeast fitness of at most 0.5. Work on G9A A36U G39A yielded a yeast fitness of 0.535. Variant U8G A14U A15U A20C C60U A69C has a yeast fitness of at most 0.5. Work on U8G C62G yielded a yeast fitness of 0.533. For U8C C30U, the yeast fitness was 0.935. For U8C C30G, the yeast fitness was 0.674. Work on U8C C30A yielded a yeast fitness of 0.948. U8C G44C C60G showed a yeast fitness of 0.53. U8G C22G G48A C60A U64C A69C gave a yeast fitness of 0.561. For U8G A21C G56C, the yeast fitness was 0.766. Work on U8C G23C yielded a yeast fitness of 0.642. With U8G G9U C30A C61A the yeast fitness was 0.539. Work on U8C C46A G50C yielded a yeast fitness of 0.567. Work on U8C U47C A69C yielded a yeast fitness of 0.714. Work on U8C G25A A36C A70G yielded a yeast fitness of 0.624. In the case of U8C G17A G41C U64A A65C, the yeast fitness is reported as at most 0.5. Work on U8C G38A G52A yielded a yeast fitness of at most 0.5. U8G C22U U28C C62A showed a yeast fitness of at most 0.5. U8C G10C A42G A43G C55U gave a yeast fitness of 0.724. For U8C C66U, the yeast fitness was 0.892. U8C C66G showed a yeast fitness of 0.75. Variant U8C C66A has a yeast fitness of 0.687. U8G C24G G41A A69U showed a yeast fitness of at most 0.5. Work on G9A A45C yielded a yeast fitness of 0.971. U8G C62U U64A G67C showed a yeast fitness of 0.603. For U8C G25C G38A G58A C60U C62U, the yeast fitness was at most 0.5. In the case of G9A A21C G25C U64A G67A, the yeast fitness is reported as at most 0.5. For G9A A14C U32A A70G, the yeast fitness was at most 0.5. Work on U8G C11G U32A yielded a yeast fitness of 0.642. U8G C11A C24A C29A C34U C61G A65C showed a yeast fitness of at most 0.5. In the case of G9A A40U, the yeast fitness is reported as 1.06. U8C C30G C31G C66U showed a yeast fitness of at most 0.5. Variant U8G G52A G67C has a yeast fitness of 0.521. Work on U8C G9C A37U G38A G39A yielded a yeast fitness of at most 0.5. U8G C27A C61A G67A showed a yeast fitness of at most 0.5. Variant U8C C29G U35G C61U has a yeast fitness of at most 0.5. In the case of U8G C22U C62A, the yeast fitness is reported as 0.559. With U8C U26G A42C the yeast fitness was 0.703. With U8C G9A C22U C30A C49A C55A C62U C66U the yeast fitness was at most 0.5. For U8G G10C U13G C29A C34G A43C C60G, the yeast fitness was at most 0.5. Work on U8G C24G C55A A65U yielded a yeast fitness of at most 0.5. For U8C C29A A65C C66G, the yeast fitness was at most 0.5. Work on U8G G17A A20C C22G C29G C34G G68A yielded a yeast fitness of 0.606. With U8G A45C the yeast fitness was 0.537. U8G A45G showed a yeast fitness of 0.632. Work on G9A A20G U59A C66G yielded a yeast fitness of at most 0.5. Work on U8C U19A A40U yielded a yeast fitness of 0.581. In the case of U8G C29G, the yeast fitness is reported as 0.55. U8G G10C A20G U59C G67A showed a yeast fitness of at most 0.5. With U8C C31G A45G C62G the yeast fitness was at most 0.5. For U8G G58U A65G G67A, the yeast fitness was 0.547. For U8C G50A, the yeast fitness was 0.773. In the case of U8G C31G G41C G50C C60U A69C, the yeast fitness is reported as at most 0.5. G9A A14C C55U gave a yeast fitness of at most 0.5. With G9A A20U C66U the yeast fitness was 0.529. For U8C G12A C29U U35G C62U, the yeast fitness was at most 0.5. For U8G A37C G68A, the yeast fitness was at most 0.5. G9A A14U G48C gave a yeast fitness of at most 0.5. Work on G9A A14G G23A G41C G51C yielded a yeast fitness of at most 0.5. For U8C U13G C22U, the yeast fitness was 0.529. For U8G A20G G58U A65G G67A, the yeast fitness was at most 0.5. In the case of U8C G52A, the yeast fitness is reported as 0.765. Variant U8G A20U A36C A65G has a yeast fitness of at most 0.5. In the case of U8C C49G A57G, the yeast fitness is reported as 0.531. With U8C G18C A21C C61U C66U the yeast fitness was at most 0.5. In the case of U8C G44A C55U, the yeast fitness is reported as at most 0.5. Variant U8C G18C A20U C49G has a yeast fitness of at most 0.5. Work on U8C C33U A70U yielded a yeast fitness of at most 0.5. U8C G12A gave a yeast fitness of 0.714. U8G C34G gave a yeast fitness of at most 0.5. U8G G25C G52C gave a yeast fitness of at most 0.5. G9A A65G G68C showed a yeast fitness of 0.594. U8C C29G A37G G67C gave a yeast fitness of 0.573. For U8C G23A G44C A45U C49A, the yeast fitness was at most 0.5. In the case of G9A A37C A45U, the yeast fitness is reported as at most 0.5. G9A A20U showed a yeast fitness of 0.829. Variant G9A A40U C62G has a yeast fitness of 0.593. For U8C U28G C46G C49U A69C, the yeast fitness was at most 0.5. U8G C33G U54A U59A G67A showed a yeast fitness of at most 0.5. For G9A A45U U64C, the yeast fitness was 0.57. With U8G A37C G52C G58C the yeast fitness was at most 0.5. For U8C G48A, the yeast fitness was 0.899. G9A A36U G51A C61G gave a yeast fitness of at most 0.5. In the case of G9A A36G G67C, the yeast fitness is reported as 0.664. U8G U26A G52A gave a yeast fitness of 0.59. For U8G A21U C62U, the yeast fitness was at most 0.5. Work on G9A A37C C62G yielded a yeast fitness of at most 0.5. U8G U26A C31U showed a yeast fitness of 0.52. U8G C24A C30G A40G showed a yeast fitness of 0.559. In the case of U8C G23A A65C, the yeast fitness is reported as 0.571. G9A A15G A43G C49G U53G gave a yeast fitness of 0.553. Work on U8C C27U C62U yielded a yeast fitness of 0.736. With U8C G12C U32G A42U the yeast fitness was at most 0.5. In the case of G9A A14C A42G C49G U54C G63C A70U, the yeast fitness is reported as at most 0.5. U8G C24A C30G A40G U47G C55U gave a yeast fitness of 0.512. U8C U19G A45C gave a yeast fitness of at most 0.5. Variant U8G A21G C27A U35A C62A A65C has a yeast fitness of 0.568. Variant U8G A21G G23A U64C has a yeast fitness of at most 0.5. Work on U8C U16A A21U C24G G48C yielded a yeast fitness of at most 0.5.
